In brackets after ≈: the same amount, converted by molar mass.
Tests used:
[1] = Inhibition of Neisseria gonorrhoeae DNA topoisomerase 4 decatenation activity using kDNA as substrate incubated for 10 to 20 min by ethidium bromide/bromophenol blue staining based agarose gel electrophoresis analysis
Outline: (§1)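 The N. gonorrhoeae enzymes were assayed separately: supercoiling by DNA gyrase, and decatenation of kDNA by topoisomerase IV. Concentration–response data were collected over at least three independent experiments and summarized with standard deviation, and IC50 values were derived.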

Neisseria gonorrhoeae [2] = test: Antimicrobial activity against wild type Neisseria gonorrhoeae P strain incubated for 20 to 24 hrs by CLSI protocol based broth microdilution method; assay type: functional; details: time 20-24 hrs
Neisseria gonorrhoeae [3] = test: Antimicrobial activity against wild type Neisseria gonorrhoeae V strain harbouring type 2 topoisomerase GyrA S91F, D95G and ParC S87R mutant incubated for 20 to 24 hrs by CLSI protocol based broth microdilution method; assay type: functional; details: time 20-24 hrs
Neisseria gonorrhoeae [4] = test: Antimicrobial activity against Neisseria gonorrhoeae K strain harbouring type 2 topoisomerase GyrA S91F, D95N and ParC S87R, S88P mutant incubated for 20 to 24 hrs by CLSI protocol based broth microdilution method; assay type: functional; details: time 20-24 hrs
[5] = Inhibition of Neisseria gonorrhoeae DNA gyrase supercoiling activity incubated for 25 min by ethidium bromide/bromophenol blue staining based agarose gel electrophoresis analysis; outline: as §1
Neisseria gonorrhoeae [6] = test: Antimicrobial activity against wild type Neisseria gonorrhoeae F strain incubated for 20 to 24 hrs by CLSI protocol based broth microdilution method; assay type: functional; details: time 20-24 hrs
Neisseria gonorrhoeae [7] = test: Antimicrobial activity against wild type Neisseria gonorrhoeae ATCC 49226 incubated for 20 to 24 hrs by CLSI protocol based broth microdilution method; assay type: functional; details: time 20-24 hrs
Neisseria gonorrhoeae [8] = test: Antimicrobial activity against wild type Neisseria gonorrhoeae Y strain harbouring type 2 topoisomerase GyrA S91F, D95G and ParC S87R mutant incubated for 20 to 24 hrs by CLSI protocol based broth microdilution method; assay type: functional; details: time 20-24 hrs
Neisseria gonorrhoeae [9] = test: Antimicrobial activity against wild type Neisseria gonorrhoeae O strain incubated for 20 to 24 hrs by CLSI protocol based broth microdilution method; assay type: functional; details: time 20-24 hrs
Neisseria gonorrhoeae [10] = test: Antimicrobial activity against Neisseria gonorrhoeae G strain harbouring type 2 topoisomerase GyrA S91F and ParE G410V mutant incubated for 20 to 24 hrs by CLSI protocol based broth microdilution method; assay type: functional; details: time 20-24 hrs
DNA gyrase = DNA gyrase (Staphylococcus aureus, UniProt P0A0K8+P20831); test: Inhibition of Staphylococcus aureus DNA gyrase supercoiling activity incubated for 25 min by ethidium bromide/bromophenol blue staining based agarose gel electrophoresis analysis; assay type: protein-complex assay
Staphylococcus aureus [11] = test: Antibacterial activity against Staphylococcus aureus ATCC 29213 by CLSI method; assay type: functional
Staphylococcus aureus [12] = test: Antibacterial activity against Staphylococcus aureus harbouring GyrA D83N mutant by CLSI method; assay type: functional
Staphylococcus aureus [13] = test: Selectivity ratio of IC50 for inhibition of Staphylococcus aureus DNA topoisomerase 4 decatenation activity to IC50 for inhibition of Staphylococcus aureus DNA gyrase supercoiling activity
[14] = Cytotoxicity activity against human K562 cells assessed as inhibition of cellular growth; assay type: toxicity, cell-based
Outline: (§2)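 Human K562 leukemia cells were tested alongside K/VP.5, an etoposide-resistant clonal subline derived from them that has reduced levels of human topoisomerase IIα. Cell growth inhibition was expressed as an IC50.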

Staphylococcus aureus [15] = test: Antibacterial activity against cystic fibrosis isolate Staphylococcus aureus by CLSI method; assay type: functional
Staphylococcus aureus [16] = test: Antibacterial activity against methicillin-resistant Staphylococcus aureus USA300 by CLSI method; assay type: functional
[17] = Metabolic stability in mouse liver microsomes assessed as half life; assay type: ADME, Microsome
[18] = target: Voltage-gated inwardly rectifying potassium channel KCNH2 (Homo sapiens, UniProt Q12809); test: Inhibition of hERG cardiac ion channel; assay type: toxicity
Outline: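 hERG channel inhibition was run by a contract lab. […] Determinations were made in duplicate or triplicate (n = 2 or 3).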

Staphylococcus aureus [19] = test: Antibacterial activity against Staphylococcus aureus 3527 by CLSI method; assay type: functional
Topoisomerase IV = Topoisomerase IV (Staphylococcus aureus, UniProt P0C1S7+P0C1U9); test: Inhibition of Staphylococcus aureus DNA topoisomerase 4 decatenation activity using kDNA as substrate incubated for 10 to 20 min by ethidium bromide/bromophenol blue staining based agarose gel electrophoresis analysis; assay type: protein-complex assay
[20] = Cytotoxicity activity against human K/VP.5 cells assessed as inhibition of cellular growth; assay type: toxicity, cell-based; outline: as §2

Compound	MIC (Neisseria gonorrhoeae [2]) [µg/mL]	MIC (Neisseria gonorrhoeae [3]) [µg/mL]	MIC (Neisseria gonorrhoeae [4]) [µg/mL]	MIC (Neisseria gonorrhoeae [6]) [µg/mL]	MIC (Neisseria gonorrhoeae [7]) [µg/mL]	MIC (Neisseria gonorrhoeae [8]) [µg/mL]	MIC (Neisseria gonorrhoeae [9]) [µg/mL]	MIC (Neisseria gonorrhoeae [10]) [µg/mL]	IC50 (DNA gyrase) [µM]	MIC (Staphylococcus aureus [11]) [µg/mL]	MIC (Staphylococcus aureus [12]) [µg/mL]	Ratio IC50 (Staphylococcus aureus [13])	IC50 [14] [µM]	MIC (Staphylococcus aureus [15]) [µg/mL]	MIC (Staphylococcus aureus [16]) [µg/mL]	half-life [17] [min]	IC50 [18] [µM]	MIC (Staphylococcus aureus [19]) [µg/mL]	IC50 (Topoisomerase IV) [µM]	IC50 [20] [µM]	also measured
COc1ccc2ncc(F)c(C[C@H](O)[C@H]3OC[C@H](NCc4cc5c(nn4)OCCS5)CO3)c2n1	16 (≈ 32.7 µM)	≤ 0.03	16 (≈ 32.7 µM)	1 (≈ 2.04 µM)	8 (≈ 16.3 µM)	0.5 (≈ 1.02 µM)	16 (≈ 32.7 µM)	32 (≈ 65.4 µM)													IC50 [1]: 83 µM; IC50 [5]: 33 µM
CO/N=C(\C(=O)N[C@@H]1C(=O)N2C(C(=O)O)=C(CSc3nc(=O)c(O)nn3C)CS[C@H]12)c1csc(N)n1 [CEFTRIAXONE]	≤ 0.001	0.002 (≈ 0.00361 µM)	0.008 (≈ 0.0144 µM)	≤ 0.001	0.004 (≈ 0.00721 µM)	1 (≈ 1.8 µM)	0.004 (≈ 0.00721 µM)	≤ 0.001													
O=c1ccc2ncc(F)c3c2n1CC3C[C@H]1OC[C@H](NCc2ccc3c(c2)OCCO3)CO1 (stereo partly drawn)	2 (≈ 4.41 µM)	≤ 0.03	1 (≈ 2.21 µM)	0.12 (≈ 0.265 µM)	0.25 (≈ 0.551 µM)	≤ 0.03	2 (≈ 4.41 µM)	4 (≈ 8.82 µM)	0.047	0.125 (≈ 0.276 µM)	2 (≈ 4.41 µM)	11	34.8	0.25 (≈ 0.551 µM)	0.125 (≈ 0.276 µM)	13.9	100	0.25 (≈ 0.551 µM)	0.54	39.2	
COc1ccc2ncc(F)c(C[C@H](O)[C@H]3OC[C@H](NC(=O)c4ccc5c(n4)NC(=O)CO5)CO3)c2n1	≤ 0.015	≤ 0.015	0.12 (≈ 0.24 µM)	≤ 0.015	≤ 0.015	≤ 0.015	0.06 (≈ 0.12 µM)	0.25 (≈ 0.501 µM)	0.19	0.125 (≈ 0.25 µM)	1 (≈ 2 µM)	5.8	0.49	≤ 0.06	≤ 0.06	5.56	> 100	≤ 0.06	1.1	3.1	

Source: ChEMBL document CHEMBL5131562, “1,3-Dioxane-Linked Novel Bacterial Topoisomerase Inhibitors: Expanding Structural Diversity and the Antibacterial Spectrum” (ACS Med Chem Lett, 2022)
